ChEMBL document CHEMBL2163314, “Potent aminocyclitol glucocerebrosidase inhibitors are subnanomolar pharmacological chaperones for treating gaucher disease” (J Med Chem, 2012)
Substitutions are numbered along the chain they refer to. pIC50, pKi: −log10 of the molar value. Active and inactive are the calls of the source. No cut-off for these calls is given here.

How the values were obtained:
[1] = target: T1, Alpha-galactosidase A (Homo sapiens) (UniProt P06280); assay: Inhibition of lysosomal alpha-galactosidase in human fibroblast at 50 uM after 24 hrs
T1 sequence (whole entry): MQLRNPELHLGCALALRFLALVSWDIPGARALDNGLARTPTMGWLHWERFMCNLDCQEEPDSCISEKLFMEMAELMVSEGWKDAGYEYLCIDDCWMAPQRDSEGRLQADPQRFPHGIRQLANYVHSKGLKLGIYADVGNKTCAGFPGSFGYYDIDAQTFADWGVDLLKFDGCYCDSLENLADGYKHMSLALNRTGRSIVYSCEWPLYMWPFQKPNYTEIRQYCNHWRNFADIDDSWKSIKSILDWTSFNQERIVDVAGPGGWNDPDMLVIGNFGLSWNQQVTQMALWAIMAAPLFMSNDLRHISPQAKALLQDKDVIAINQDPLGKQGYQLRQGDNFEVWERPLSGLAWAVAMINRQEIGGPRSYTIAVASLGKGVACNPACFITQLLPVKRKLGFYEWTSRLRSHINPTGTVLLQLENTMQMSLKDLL
Method in brief: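 Wild-type human fibroblasts (DMEM, 10% FBS, passages 14–30) were plated overnight, then exposed to compound in fresh medium for 24 h at 37 °C, 5% CO2. Lysosomal enzyme activity was then assayed in intact monolayers after the medium was removed. Triplicate determinations.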

[2] = target: T2, Lysosomal acid glucosylceramidase (Homo sapiens, UniProt P04062); assay: Competitive inhibition of recombinant Imiglucerase using 4-methylumbelliferyl-beta-D-glucopyranoside as substrate preincubated for 30 mins before substrate addition at pH 5.2 by Lineweaver-Burk plot assay
T2 sequence (P04062 whole entry): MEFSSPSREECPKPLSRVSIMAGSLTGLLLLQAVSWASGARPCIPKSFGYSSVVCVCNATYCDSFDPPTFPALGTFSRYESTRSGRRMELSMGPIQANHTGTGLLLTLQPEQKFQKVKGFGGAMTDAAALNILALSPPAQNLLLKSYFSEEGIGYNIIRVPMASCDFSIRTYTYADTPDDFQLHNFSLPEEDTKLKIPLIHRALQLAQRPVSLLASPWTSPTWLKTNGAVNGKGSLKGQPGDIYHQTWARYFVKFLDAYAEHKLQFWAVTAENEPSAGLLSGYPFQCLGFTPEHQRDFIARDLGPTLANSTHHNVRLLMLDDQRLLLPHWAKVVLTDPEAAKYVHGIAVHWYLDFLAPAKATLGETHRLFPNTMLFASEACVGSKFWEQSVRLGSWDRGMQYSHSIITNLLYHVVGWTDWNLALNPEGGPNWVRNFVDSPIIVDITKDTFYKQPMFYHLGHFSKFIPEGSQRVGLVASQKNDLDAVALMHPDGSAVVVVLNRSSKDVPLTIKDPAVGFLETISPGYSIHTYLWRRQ

[3] = target: T2, Lysosomal acid glucosylceramidase; assay: Competitive inhibition of recombinant Imiglucerase using 4-methylumbelliferyl-beta-D-glucopyranoside as substrate preincubated for 30 mins before substrate addition at pH 7.0 Lineweaver-Burk plot assay
[4] = target: T2, Lysosomal acid glucosylceramidase; assay: Competitive inhibition of recombinant Imiglucerase using 4-methylumbelliferyl-beta-D-glucopyranoside as substrate preincubated for 30 mins before substrate addition at pH 7.0 by Dixon plot assay
[5] = target: T2, Lysosomal acid glucosylceramidase; assay: Binding affinity to recombinant imiglucerase using 4-methylumbelliferyl-beta-D-glucopyranoside as substrate preincubated for 30 mins before substrate addition by Lineweaver-Burk plot assay
Oryza sativa = assay: Inhibition of rice alpha-glucosidase at 100 uM
Prunus dulcis = assay: Inhibition of almond beta-glucosidase at 100 uM
[6] = target: Alpha-galactosidase (Coffea arabica) (UniProt Q42656); assay: Inhibition of green coffee beans alpha-galactosidase at 100 uM
Chain of Alpha-galactosidase (Coffea arabica) (Q42656 16-378 limits assumed): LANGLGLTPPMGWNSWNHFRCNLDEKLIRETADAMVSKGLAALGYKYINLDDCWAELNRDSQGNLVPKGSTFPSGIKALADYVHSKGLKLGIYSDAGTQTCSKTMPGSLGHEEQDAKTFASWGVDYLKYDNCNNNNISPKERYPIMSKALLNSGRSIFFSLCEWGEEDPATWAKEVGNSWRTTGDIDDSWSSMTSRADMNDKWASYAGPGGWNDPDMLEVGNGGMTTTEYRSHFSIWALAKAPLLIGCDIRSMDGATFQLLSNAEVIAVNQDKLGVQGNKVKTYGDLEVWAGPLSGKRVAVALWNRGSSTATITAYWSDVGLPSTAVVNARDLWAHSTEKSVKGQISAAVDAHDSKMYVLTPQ

[7] = test system: T3, Lysosomal acid glucosylceramidase (Homo sapiens), P04062 [N409S]; assay: Agonist activity at glucosylceramidase N370S mutant in lymphoblast obtained from gauchers patient using 4-methylumbelliferyl-beta-D-glucopyranoside as substrate preincubated at 1 to 5000 nM for 3 days measured 2 hrs post substrate addition by fluorescence assay relative to untreated control; type: functional
T3 sequence (whole entry): T2 sequence (P04062 whole entry) with N409S
Method in brief: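 Patient-derived N370S homozygous lymphoblasts (RPMI-1640, 15% FBS, 37 °C, 5% CO2; passages 5–16) seeded at 2 × 10^5 cells/well, exposed to compound for 3 days. Cells washed in PBS and lysed in water by sonication. Homogenate incubated with 6 mM 4-MU-β-glucoside in 0.1 M citrate phosphate pH 5.2 with 0.25% taurocholate and 0.1% Triton X-100, 37 °C, 2 h. Fluorescence read at 355/460 nm; activity normalized to untreated cells; triplicate.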

[8] = target: Lysosomal alpha-glucosidase (Homo sapiens) (UniProt P10253); assay: Inhibition of lysosomal alpha-glucosidase in human fibroblast at 5 uM after 24 hrs
[9] = target: T1, Alpha-galactosidase A (Homo sapiens); assay: Inhibition of lysosomal alpha-galactosidase in human fibroblast at 5 uM after 24 hrs

SMILES: CCCCCCCCCN[C@H]1[C@H](O)[C@@H](O)[C@H](O)[C@@H](O)[C@@H]1OC.Cl
- inhibition [1]: inactive
- pIC50 [2]: 5.36
- pIC50 [3]: 6.17
- pIC50 [4]: 6.17
- pKi [5]: 5.80
- inhibition (Oryza sativa): inactive
- inhibition (Prunus dulcis): inactive
- inhibition [6]: inactive

SMILES: CCCCCCCCCN[C@@H]1[C@H](O)[C@@H](O)[C@H](O)[C@@H](O)[C@@H]1O
- inhibition [1]: inactive
- pIC50 [2]: 4.28
- pIC50 [3]: 4.60
- pIC50 [4]: 4.60
- pKi [5]: 4.75
- inhibition (Oryza sativa): inactive
- inhibition (Prunus dulcis): inactive
- inhibition [6]: inactive
- Activity [7]: inactive

SMILES: CCCCCCCCCN[C@H]1[C@H](O)[C@@H](O)[C@H](O)[C@@H](O)[C@H]1OC.Cl
- inhibition [1]: inactive
- pIC50 [2]: 6.89
- pIC50 [3]: 7.72
- pIC50 [4]: 7.72
- pKi [5]: 7.28
- inhibition (Oryza sativa): inactive
- inhibition (Prunus dulcis): inactive
- inhibition [6]: inactive

SMILES: CCCCCCCCCN[C@H]1[C@H](O)[C@@H](O)[C@H](O)[C@@H](O)[C@@H]1O
- inhibition [1]: inactive
- pIC50 [2]: 5.41
- pIC50 [3]: 6.11
- pIC50 [4]: 6.11
- pKi [5]: 5.72
- inhibition (Oryza sativa): inactive
- inhibition (Prunus dulcis): inactive
- inhibition [6]: inactive
- Activity [7]: inactive

SMILES: CCCCCCCCCN[C@H]1[C@H](O)[C@@H](O)[C@H](O)[C@@H](O)[C@@H]1OCCCCCCCCC.Cl
- pIC50 [2]: 6.17
- pIC50 [3]: 6.77
- pIC50 [4]: 6.77
- pKi [5]: 6.55
- inhibition [8]: < 16%
- inhibition [9]: < 16%
- inhibition (Oryza sativa): inactive
- inhibition (Prunus dulcis): inactive
- inhibition [6]: inactive

SMILES: CCCCCCCCCN[C@@H]1[C@H](O)[C@H](O)[C@@H](O)[C@H](O)[C@H]1O.Cl
- inhibition [1]: inactive
- pIC50 [2]: 7.10
- pIC50 [3]: 7.60
- pIC50 [4]: 7.60
- pKi [5]: 7.49
- inhibition (Oryza sativa): inactive
- inhibition (Prunus dulcis): inactive
- inhibition [6]: inactive

SMILES: CCCCCCCCCO[C@H]1[C@@H](N)[C@H](O)[C@@H](O)[C@H](O)[C@H]1O.Cl
- inhibition [1]: inactive
- pIC50 [2]: 6.35
- pIC50 [3]: 6.92
- pIC50 [4]: 6.92
- pKi [5]: 6.89
- inhibition (Oryza sativa): inactive
- inhibition (Prunus dulcis): inactive
- inhibition [6]: inactive

SMILES: CCCCCCCCCN[C@H]1[C@H](O)[C@@H](O)[C@H](O)[C@@H](O)[C@H]1OCCCCCCCCC.Cl
- pIC50 [2]: 8.40
- pIC50 [3]: 8.30
- pIC50 [4]: 8.30
- pKi [5]: 9.00
- inhibition [8]: inactive
- inhibition [9]: inactive
- inhibition (Oryza sativa): inactive
- inhibition (Prunus dulcis): inactive
- inhibition [6]: inactive

SMILES: CCCCCCCCCN(CCCCCCCCC)[C@@H]1[C@H](O)[C@H](O)[C@@H](O)[C@H](O)[C@H]1O.Cl
- pIC50 [2]: 5.76
- pIC50 [3]: 6.28
- pIC50 [4]: 6.28
- pKi [5]: 6.09
- inhibition [8]: < 16%
- inhibition [9]: < 16%
- inhibition (Oryza sativa): inactive
- inhibition (Prunus dulcis): inactive
- inhibition [6]: inactive
- Activity [7]: inactive
